Assay outcomes: PubChem, several laboratories
APJ agonist: APJ receptor agonism; AID 2520; P35414; CHO-K1 APJ PathHunter beta-arrestin, luminescence; 0% DMSO wells, 100% apelin; actives 0.11% (n = 330,000); activation, % at 20 µM;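 active = activation more than six SD over the plate average, tested at 20 µM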
Target sequence (P35414 whole entry, looked up): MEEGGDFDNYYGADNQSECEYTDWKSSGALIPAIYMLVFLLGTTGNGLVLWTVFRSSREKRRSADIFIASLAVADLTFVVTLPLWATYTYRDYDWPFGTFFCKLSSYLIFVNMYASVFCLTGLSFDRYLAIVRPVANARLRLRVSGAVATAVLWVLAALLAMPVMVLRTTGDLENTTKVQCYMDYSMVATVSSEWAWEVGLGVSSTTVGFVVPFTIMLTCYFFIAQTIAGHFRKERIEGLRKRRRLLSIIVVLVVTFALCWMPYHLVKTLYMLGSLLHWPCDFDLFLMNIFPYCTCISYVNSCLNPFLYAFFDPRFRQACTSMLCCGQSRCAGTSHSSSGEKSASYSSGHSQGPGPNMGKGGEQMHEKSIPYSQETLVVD
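Material: CHO-K1 APJ beta-arrestin complementation cell line; Input: cell density 1000 per well; Incubation: compound stimulation 90 min at 25 °C, detection 60 min; Signal: luminescence from split beta-galactosidase complementation, Galacton Star/Emerald II substrate; Controls: DMSO-only wells as negative, 10 nM Apelin-13 as positive control.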
CXCR6 block: blocks human CXCR6 beta-arrestin recruitment; O00574; CHO-K1 PathHunter CXCR6 beta-arrestin, luminescence; inhibition, % at 20 µM; actives 0.36% (n = 360,000); AID 602244; in the data active = inhibition above about 34%, passing the limit was not always enough;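 note: antagonist mode with CXCL16 agonist at 10 nM final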
HTR2A ag: mouse HTR2A agonism via beta-arrestin recruitment | AID 624169 | activation, % at 7.6 µM | actives 0.66% (n = 360,000) | P35363 | CHO-K1 mHTR2A beta-arrestin complementation, luminescence; percent of 30 µM serotonin response;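 active = activation above a run cutoff, the mean activation of all tested compounds plus 3 SD, cut at about 14% in these data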
APJ antag: APJ receptor antagonism. P35414. CHO-K1 APJ beta-arrestin complementation, luminescence. inhibition, % at 20 µM. actives 0.32% (n = 330,000);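 active = inhibition above about 40% at 20 µM, limit read from the data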;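 note: cells challenged with 10 nM apelin-13 agonist together with compound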
EBI2 block: blocks human EBI2 receptor beta-arrestin signaling; EBI2 beta-arrestin recruitment, luminescence, 7a,25-OHC stimulated; inhibition, % at 5 µM; actives 0.81% (n = 360,000); P32249; in the data active = inhibition above about 38%;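 note: enzyme fragment complementation signal reports receptor beta-arrestin coupling in cells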
CCR6 antag: CCR6 (human) receptor antagonism; P51684; CHO-K1 CCR6 PathHunter beta-arrestin, luminescence, CCL20-stimulated; inhibition, % at 20 µM; actives 0.49% (n = 340,000);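 active = compounds whose inhibition of the agonist-driven luminescence signal at 20 µM reaches about 50%, limit read from the data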;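 note: cells stimulated with CCL20 at 14 nM final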
APJ antag confirm: APJ receptor antagonism confirmation. shares compounds with APJ antag. APJ beta-arrestin recruitment, luminescence, antagonist mode. inhibition, % at 20 µM. actives 66% (n = 950); in the data active = inhibition above about 50%
Hits are given with their value; - = inactive; . = not tested or not shown. In the library only some 2.1% were active in any assay of this set; here they are far more common.

SMILES	APJ agonist	CXCR6 block	HTR2A ag	APJ antag	EBI2 block	CCR6 antag	APJ antag confirm
CCC(C)NC(=O)C1CCCN(c2nc(C)cc(OC)n2)C1 (stereo unspecified)	-	-	-	-	-	-	.
Cc1ccc(C2=NN3C(C(=O)c4ccccc4)Oc4ccccc4C3C2)cc1 (stereo unspecified)	-	-	-	45.6	-	-	-
COc1ccc(C)cc1NC(=O)COC(=O)C1CC1	-	-	-	40.9	-	-	-
O=C(NCCc1ccc(Cl)cc1)c1cccs1	-	-	-	-	-	-	.
O=[N+]([O-])c1cccc(/C=N/Nc2nc(NCc3ccccc3)nc(N3CCOCC3)n2)c1O	-	95.1	-	75.8	75.8	107.0	124.2
CCc1cccc(C)c1NC(=O)CSc1nc(-c2ccccc2F)nc2nc[nH]c12	-	-	-	-	-	-	.
CCCCCN(C(=O)NC(=O)Nc1ccccc1C)S(=O)(=O)c1ccccc1	-	-	-	-	-	-	.
Cc1ccnc(NC(=O)c2cc(F)c(F)cc2Cl)n1	-	-	-	-	-	-	.
COc1ccc2nc(NC(=O)CSC3=NCCS3)sc2c1	-	-	-	41	-	-	-
COC(=O)[C@@]1(Cc2ccc(F)cc2)[C@H]2c3cc(C(=O)N4CCCC4)n(CCc4c[nH]c5ccc(OC)cc45)c3C[C@H]2CN1C(=O)c1ccccc1	-	.	.	-	.	.	.
COc1cc(/C=C/C(=O)N2CCN(c3ccccn3)CC2)cc(OC)c1OC	-	-	-	-	-	-	.
O=C(COC(=O)c1ccc(Br)o1)c1ccc(S(=O)(=O)N2CCCCC2)cc1	-	43.6	-	68.4	-	64.4	90.4
COc1ccc(Cl)cc1C(=O)NNC(=S)NC(=O)c1ccc(F)c(F)c1	-	-	-	40	-	-	-
CC1(C)Cc2nc3[nH]c(=S)[nH]c(=O)c3cc2CO1	-	-	-	-	-	-	.
Fc1cc2ncn(Cc3ccccc3)c2cc1F	-	-	-	61.4	-	-	-
Cc1ccc(CNc2nc(N)c([N+](=O)[O-])c(Nc3cccc(F)c3)n2)cc1	-	-	-	41	-	-	-
O=C(Nc1ccccc1C(F)(F)F)c1ccc(CN2CCC(Cc3ccccc3)CC2)cc1	-	-	-	-	-	-	.
Cc1nn(CC(=O)NCCCc2ccccc2)c(=O)c2cc3occc3n12	-	-	-	41.2	-	-	-
COc1ccc(C(=O)N/N=C(\C)CC(=O)Nc2ccc3c(c2)OCO3)cc1	-	-	-	-	-	-	.
Cc1cc(C(=O)N2CCN(C(c3ccccc3)c3ccccc3)CC2)no1	-	-	-	-	-	-	.
COc1cccc2cc(C(=O)C3=C(O)C(=O)N(CCN4CCOCC4)C3c3cccs3)oc12 (stereo unspecified)	-	-	-	56.3	-	-	-
Nc1c(N2CCN(c3ccccc3)CC2)c2ccccc2oc1=O	-	-	-	46.3	-	60.3	56.6
O=C(c1ccco1)C(O)c1ccco1 (stereo unspecified)	-	-	-	52	-	58	98
NNc1nc(-c2ccccc2)cc(-c2ccccc2)n1	-	45.0	-	96.6	-	62.7	121.7
Cc1ccc(C(O)C(=O)c2ccco2)cc1 (stereo unspecified)	-	-	-	-	-	-	.
SMILES	APJ agonist	CXCR6 block	HTR2A ag	APJ antag	EBI2 block	CCR6 antag	APJ antag confirm
O=C(Nc1c(C(=O)N2CCCCC2)cnn1-c1ccccc1)c1ccccc1F	-	-	-	61.8	-	-	-
NS(=O)(=O)c1cccc(NC(=O)COC(=O)COc2ccc3ccccc3c2)c1	-	-	-	-	-	-	.
O=C(Nc1cccc([N+](=O)[O-])c1)Nc1ccc2c(c1)OCCO2	-	-	-	42.2	-	-	-
Cc1ccc(S(=O)(=O)N/N=C/c2ccc3nccnc3c2)cc1	-	-	-	58	-	56	88
Nc1ccccc1-c1nnc2n1CCCCC2	-	-	-	-	-	-	.
c1ccc2c(c1)nnn2Cn1nnc2ccccc21	.	-	-	.	-	.	.
Cc1ccc(S(=O)(=O)Nc2cccc3cccnc23)cc1	-	70	-	76	-	86	96
O=C(CCCC(=O)OCC(=O)c1ccc(Cl)cc1Cl)Nc1cc(C(F)(F)F)ccc1Cl	-	-	-	42.9	-	72.0	54.6
[O-]/C(=C(\C(=S)Nc1ccccc1F)[n+]1ccccc1)c1ccc(OC(F)F)cc1	-	-	-	47.5	-	-	-
Cc1cc(C)c(C#N)c(SCC(O)CS(=O)(=O)Cc2ccccc2)n1 (stereo unspecified)	-	-	-	-	-	-	.
CCCCCCSc1ccc(-c2nc3ccc(Cl)cn3c2NCCCC)cc1OC	-	-	-	-	-	-	.
CCOc1ccc(N=C2NC(=O)S/C2=C\c2ccc(N(C)C)cc2)cc1	-	-	-	43.0	-	-	60.5
CC(=O)c1nn(-c2cccc(C)c2)cc1C(=O)c1cccc(Br)c1	-	-	-	-	-	-	.
O=C(COc1ccccc1)OCC(=O)c1ccc(S(=O)(=O)N2CCCCC2)cc1	-	42.3	-	85.1	-	68.1	115.5
O=C(/C=C/c1ccco1)NCCc1ccccc1	-	-	-	-	-	-	.
COc1ccc2nc(NC(=S)N(C)C)sc2c1	-	-	-	51	-	-	-
O=C(COC(=O)Cn1cnc2ccccc2c1=O)Nc1ccccc1Sc1ccc(Cl)cc1	-	-	-	-	-	-	.
CN(C)S(=O)(=O)n1cc(/C=C(\NC(=O)c2ccccc2Cl)C(=O)N2CCOCC2)c2ccccc21	-	-	-	50	-	-	-
O=C(Cn1nnc2ccccc21)OCC(=O)c1ccc(Cl)c(Cl)c1	-	-	-	91	-	73	111
Fc1cccc(-c2cc3nc4c(c(N5CCOCC5)n3n2)CCCC4)c1	-	-	-	-	-	-	.
O=C(Cc1coc(-c2ccc(F)cc2)n1)NC1CCCCC1	-	-	-	60.5	-	-	-
COCCNS(=O)(=O)c1ccc(-c2ccc(Cl)cc2)cc1	-	-	-	-	-	-	.
CC(=NCCc1ccccc1)C1=C(O)CSC1=O	-	-	-	-	-	-	.
Cc1ccc(NC(=S)N/N=C2\CCCCC2C)cc1 (stereo unspecified)	-	-	-	-	-	-	.
COc1cc(OC)cc(C(=O)Nn2c(C)nc3ccccc3c2=O)c1	-	-	-	-	-	-	.
CCCN(CCC)C(=S)NC(=O)c1ccc(-c2ccccc2)cc1	-	-	-	45.4	-	-	-
CC1CCN(C(=O)C2c3ccccc3C(=O)N3CCc4ccccc4C23)CC1 (stereo unspecified)	-	-	-	-	-	-	.
